# Data taken from ChEMBL document CHEMBL1255542, “Reverse-benzamidine antimalarial agents: design, synthesis, and biological evaluation” (Bioorg Med Chem Lett, 2010).
# What was measured:
# Plasmodium falciparum = assay: Antimalarial activity against Plasmodium falciparum; type: functional, organism-based
# How it was run: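 Chloroquine-sensitive Nigerian strain of P. falciparum; inhibition of in vitro growth; IC50 taken as the mean of at least two independent experiments, each run in duplicate.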
# Plasmodium vinckei [1] = assay: Antimalarial activity against Plasmodium vinckei 279BY infected in Swiss mice (Mus musculus) assessed as reduction in parasitemia at 5 mg/kg, intraperitoneally; type: functional; parameters: scale not given: the % may be the effect or the level left; conditions: route intraperitoneal
# How it was run: (§1)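 Female Swiss mice infected with P. vinckei petteri 279BY on day 0. Dosing once daily on days 1–4 post infection, ip or po as given in each line, n = 3 per dose. Parasitemia measured on day 5 and expressed as decrease relative to untreated control. ED50 derived from the dose series.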
# Plasmodium vinckei [2] = assay: Antimalarial activity against Plasmodium vinckei 279BY infected in Swiss mice (Mus musculus) dosed perorally for 4 consecutive days; type: functional; conditions: ip, in the assay text read “dosed intraperitoneally” for “dosed perorally”; how it was run: as §1
# Plasmodium vinckei [3] = assay: Antimalarial activity against Plasmodium vinckei 279BY infected in Swiss mice (Mus musculus) assessed as reduction in parasitemia at 180 mg/kg, po; type: functional; parameters: scale not given: the % may be the effect or the level left; how it was run: as §1
IC50 (Plasmodium falciparum) [nM],Structure (SMILES),Activity (Plasmodium vinckei [1]) [%],ED50 (Plasmodium vinckei [2]) [mg/kg],Activity (Plasmodium vinckei [3]) [%]
6.7,COc1ccc(C(=N)NCCCCCCCCCCCCNC(=N)c2ccc(OC)c(OC)c2)cc1OC.Cl.Cl,40,> 5,
6.6,COc1cccc(C(=N)NCCCCCCCCCCCCNC(=N)c2cccc(OC)c2)c1.Cl.Cl,,5,42
39,COc1cc(OC)cc(C(=N)NCCCCCCCCCCCCNC(=N)c2cc(OC)cc(OC)c2)c1.Cl.Cl,,5,20
14,Cl.Cl.N=C(NCCCCCCCCCCCCNC(=N)c1ccc(N)cc1)c1ccc(N)cc1,,2.2,58
10,Cc1ccc(C(=N)NCCCCCCCCCCCCNC(=N)c2ccc(C)cc2)cc1.Cl.Cl,,3.1,
,CC(=N)NCCCCCCCCCCCCNC(C)=N.Cl.Cl,,3.1,
18,CCC(=N)NCCCCCCCCCCCCNC(=N)CC.Cl.Cl,,> 10,
10.2,CC(C)C(=N)NCCCCCCCCCCCCNC(=N)C(C)C.Cl.Cl,,7,
16,Cl.Cl.N=C(NCCCCCCCCCCCCNC(=N)C1CC1)C1CC1,,5,
9.15,Cl.Cl.NC(=O)NCCCCCCCCCCCCNC(N)=O,,8.5,
715,N=C(NCCCCCCCCCCCCNC(=N)c1ccco1)c1ccco1,,,
455,N=C(NCCCCCCCCCCCCNC(=N)c1ccc(C(F)(F)F)cc1)c1ccc(C(F)(F)F)cc1,,,
520,N=C(NCCCCCCCCCCCCNC(=N)c1ccc([N+](=O)[O-])cc1)c1ccc([N+](=O)[O-])cc1,,,
26.5,COc1ccc(C(=N)NCCCCCCCCCCCCNC(=N)c2ccc(OC)cc2)cc1.Cl.Cl,,> 20,
24.5,COc1ccccc1C(=N)NCCCCCCCCCCCCNC(=N)c1ccccc1OC.Cl.Cl,,12,
55.5,Cl.Cl.N=C(NCCCCCCCCCCCCNC(=N)c1ccc2c(c1)OCO2)c1ccc2c(c1)OCO2,,12,
13.5,Cl.Cl.N=C(NCCCCCCCCCCCCNC(=N)c1ccccc1)c1ccccc1,,> 10,
